RGS4 pot – potentiators or activators of RGS4 | B-score at 10 µM | HEK293 M3R/inducible RGS4, carbachol calcium flux Fluo4; stronger effect = lower value | actives 0.92% (n = 310,000);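 active = B-score of the integrated calcium signal more than 4 SD below the library mean, with starting fluorescence not abnormally high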;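 note: negative B-score means reduced calcium response which marks RGS4 activation or potentiation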
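Material: M3R-expressing HEK293 line, RGS4 induced by doxycycline | Schedule: Overnight RGS4 induction, 30 min dye load 37 °C, 20 min compound RT | Measured by: Fluo4 fluorescence kinetic imaging of calcium | Read-out: Integrated calcium ratio converted to B score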
MrgX1 allo act – human MrgX1 positive allosteric modulation, primary screen. B-score at 10 µM. actives 0.63% (n = 310,000). MrgX1-HEK293, Fluo-4 calcium flux, FDSS; stronger effect = higher value. Q96LB2. AID 588675;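 active = plate-corrected calcium response at least 3 library SD above typical, normal starting fluorescence, not activating the receptor alone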;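 note: compound read alongside a low EC10 to EC30 dose of BAM8-22 agonist; peak minus trough fluorescence over baseline measured at the second addition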
Target sequence (Q96LB2 whole entry, looked up): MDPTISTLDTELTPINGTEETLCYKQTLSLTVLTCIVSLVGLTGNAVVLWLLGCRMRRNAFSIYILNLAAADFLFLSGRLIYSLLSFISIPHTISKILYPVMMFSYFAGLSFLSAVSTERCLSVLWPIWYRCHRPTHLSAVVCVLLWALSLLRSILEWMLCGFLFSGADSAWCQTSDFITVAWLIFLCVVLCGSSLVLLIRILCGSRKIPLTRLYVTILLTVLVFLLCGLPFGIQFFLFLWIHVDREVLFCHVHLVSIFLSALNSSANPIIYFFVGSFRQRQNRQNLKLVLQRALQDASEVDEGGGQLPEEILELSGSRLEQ
MrgX1 ag – agonists of human MrgX1 receptor; Q96LB2; actives 0.44% (n = 310,000); B-score at 10 µM; MrgX1-HEK293 cells, Fluo-4 calcium fluorescence, agonist mode; stronger effect = higher value;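 active = calcium response B-score plate-corrected fluorescence ratio at least 3 library SD, with starting fluorescence B-score inside 5 SD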
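Test system: Stable human MrgX1 HEK293 cell line | Schedule: Overnight plating before 1 h dye loading | Read-out basis: Baseline-normalised fluorescence change ratio, B-scored | Detection: Kinetic calcium dye fluorescence, Fluo-4 NW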
MrgX1 antag – blocks BAM8-22 activation of human MrgX1 receptor | actives 1.3% (n = 310,000) | MRGX1-HEK293 calcium flux, Fluo-4, BAM8-22 antagonism; stronger effect = lower value | AID 588676 | B-score at 10 µM;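 active = calcium-response B-score plate-corrected more than 3 library SD below zero, starting fluorescence within 5 deviations, no agonist response on first addition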;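 note: peak minus trough fluorescence over baseline after final BAM8-22 challenge near maximal dose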
RGS4 block – human RGS4 inhibition; P49798; HEK293 M3R/RGS4 inducible, Fluo-4 calcium flux; stronger effect = higher value; triggered by carbachol at its EC20; B-score at 10 µM; actives 0.45% (n = 310,000);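 active = B-score, a plate-corrected calcium signal, over three deviations above library mean, with baseline fluorescence within five deviations of library mean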;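 note: RGS4 expression induced by doxycycline in cells with stable M3 receptor; B-score is computed from the integrated fluorescence ratio over baseline after carbachol; higher B-score means a larger calcium signal and so more RGS4 inhibition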
Target sequence (P49798 whole entry, looked up): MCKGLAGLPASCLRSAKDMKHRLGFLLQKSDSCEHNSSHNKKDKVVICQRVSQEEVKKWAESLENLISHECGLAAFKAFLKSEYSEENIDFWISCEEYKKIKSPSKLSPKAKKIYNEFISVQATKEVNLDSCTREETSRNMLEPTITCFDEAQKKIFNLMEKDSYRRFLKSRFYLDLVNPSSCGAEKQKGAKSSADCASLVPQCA
RGS4 block valid – validation of RGS4 inhibitors. shares compounds with RGS4 block. HEK293 M3R/RGS4, carbachol calcium Fluo-4 fluorescence; carbachol added at its EC20; 0 = buffer wells, 100 = carbachol control. calcium response, % at 10 µM. actives 65% (n = 1,700). AID 492999;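 active = duplicate-averaged calcium response above the buffer-only control mean plus 5 SD of those controls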;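 note: integrated fluorescence ratio F max minus min over baseline F0; higher response in RGS4-induced cells means RGS4 inhibition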
RGS4 uninduced – checks RGS4 inhibitor effects in non-induced HEK293 M3R cells | activity (percent), % at 10 µM | AID 493000 | carbachol calcium Fluo-4; submaximal (EC20) carbachol stimulus; buffer wells 0%, carbachol control wells 100% | actives 20% (n = 1,900) | shares compounds with RGS4 block; call rule not given here;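 note: RGS4 induction absent so cells express M3R without RGS4; higher means more calcium signal and flags a non-specific hit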
M3R basal Ca ctr – second RGS4 inhibitor counter-screen in uninduced cells lacking carbachol. shares compounds with RGS4 block. actives 22% (n = 1,900). calcium response (agonist-mode artifact), % at 10 µM. HEK293 M3R/RGS4 non-induced, Fluo-4 calcium, no carbachol; normalised: buffer wells 0%, carbachol wells 100%;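 active = duplicate-averaged calcium rise in uninduced cells above buffer wells' mean plus 5 SD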
The depositor's hits bear a star; i = inactive; x = no result shown. Hits are enriched below; roughly 3.5% of the tested compounds scored in any of these assays.

SMILES	RGS4 pot	MrgX1 allo act	MrgX1 ag	MrgX1 antag	RGS4 block	RGS4 block valid	RGS4 uninduced	M3R basal Ca ctr
COc1cc(C2(c3ccc(O)c(OC)c3)C(=O)N(C)c3ccc(C)cc32)ccc1O	i	i	i	i	i	x	i	i
CCOC(=O)c1ccc(NC2c3ncccc3C(=O)N2Cc2ccc(F)cc2)cc1 (centres undefined)	i	i	i	i	i	x	x	x
CCn1nnnc1SCC(=O)c1cccc(OC)c1	i	i	i	i	i	x	x	x
O=C(O)c1ccccc1NCc1ccsc1	i	i	i	i	i	x	x	x
Nc1nc(Nc2ccccc2)sc1C(=O)c1ccccc1	i	i	i	i	12.6*	23.0%*	37.5%*	i
Cc1ccccc1Cn1ccc(NC(=O)CCSc2nc(-c3ccco3)cc(C(F)(F)F)n2)n1	i	i	i	i	i	x	x	x
CC(=O)c1ccc(-c2nc3c4ccccc4ccn3c2C(C)=O)o1	i	i	i	i	i	x	x	x
CCN(CC)c1ccc(/C=N/NC(=O)c2ccccn2)cc1	i	i	i	i	i	x	x	x
CCOC(=O)[C@@H]1[C@H]2COc3ccccc3[C@H]2N2C(=O)N(c3cccc(F)c3)C(=O)[C@]12C	i	i	i	i	i	i	i	i
CCCCC1=CC2=C(c3ccco3)C(=O)C(C)(OC(=O)c3ccc(OC)cc3)C(=O)C2=CN1CC(C)C (centres undefined)	i	i	i	i	6.75*	5.0%*	i	i
OC(COc1ccc2ccccc2c1Br)Cn1cnc(-c2ccccc2)c1 (centres undefined)	i	i	i	i	9.28*	10.0%*	i	i
CCc1nn(C(C)C(=O)NCCc2ccccc2)c(=O)c2cc3occc3n12 (centres undefined)	i	i	i	i	i	x	x	x
O=C(CSc1nnc(C2CC2)n1Cc1ccccc1)c1cc2ccccc2o1	i	i	i	i	i	x	x	x
O=C(NCCc1cccc(F)c1)C1CCC(=O)N(C2CCCCCC2)C1 (centres undefined)	i	x	x	x	i	x	x	x
O=S(=O)(/N=C(\Sc1ccccc1)c1ccccc1)c1ccc(Cl)cc1	i	i	i	i	i	x	i	27.0%*
COc1ccc(-c2sc3ccccc3c2C#CCCO)cc1	i	i	i	i	4.87*	9.0%*	i	i
CCOC(=O)C1=C(CS(=O)(=O)c2ccccc2)NC(=O)NC1c1ccc(OC)c(OC)c1 (centres undefined)	i	i	i	i	i	x	x	x
CC(O)(C#CCN1CCOCC1)c1ccccc1 (centres undefined)	i	x	x	x	i	x	x	x
COCCCN1C(=O)c2[nH]nc(-c3ccccc3O)c2C1c1cccc(Cl)c1 (centres undefined)	i	i	i	i	i	x	x	x
COc1ccc(Oc2ncccc2[N+](=O)[O-])cc1	i	i	i	i	12.6*	i	i	i
Cc1cccc(-n2nc(C)c3c(C(=O)O)cc(-c4cccs4)nc32)c1	i	i	i	i	9.53*	19.0%*	30.0%*	i
O=C1N=c2ccccc2=C1c1c(O)n(-c2cccc(F)c2)[nH]c1=O	i	i	i	i	6.99*	21.0%*	i	i
COc1ccc(OC)c(N=CC2=C(O)CC(C)(C)CC2=O)c1	i	i	i	i	i	x	x	x
O=Cc1ccc(-n2nncc2-c2ccc([N+](=O)[O-])cc2)cc1	i	i	i	i	7.4*	42.0%*	65.5%*	i
O=[N+]([O-])/C=C\c1ccc(N2CCOCC2)cc1	i	i	41.2*	i	34.8*	88.0%*	94.5%*	35.0%*
SMILES	RGS4 pot	MrgX1 allo act	MrgX1 ag	MrgX1 antag	RGS4 block	RGS4 block valid	RGS4 uninduced	M3R basal Ca ctr
Cc1cc(NCCOCCO)n2c(nc3ccccc32)c1C#N	i	i	i	i	i	x	x	x
N#C/C(=C\c1cccc(Br)c1)C(=O)N1CCCCC1	i	i	i	i	6.46*	25.0%*	i	i
Cc1ccc(NC(=O)c2[nH]cnc2C(=O)NN)cc1	i	i	i	i	i	x	x	x
O=[N+]([O-])c1cc(Cl)c(O)c2ncccc12	i	x	x	x	6.71*	11.5%*	i	i
Clc1ccc(-c2csc(N/N=C\c3cccnc3)n2)cc1	i	i	i	i	i	x	65.0%*	i
O=C(Nc1cccnc1)c1cn(-c2ccccc2)nc1-c1cccs1	i	i	i	i	i	x	x	x
N#C/C(=C/c1ccc([N+](=O)[O-])cc1)C(N)=O	i	i	i	i	6.39*	36.0%*	36.5%*	15.0%*
COc1ccc(-c2nn(-c3ccccc3)cc2/C=C(\CC(=O)O)c2nc3ccccc3s2)cc1OC	i	i	i	i	6.2*	7.5%*	i	i
COc1ccccc1-c1c(-c2ccc(O)cc2O)n[nH]c1C(F)(F)F	i	i	i	i	10.8*	39.5%*	33.0%*	i
N#C/C(=C\c1ccccc1OCc1ccc(C(=O)O)cc1)C(=O)Nc1ccc(O)cc1	i	i	i	i	6.91*	13.5%*	i	i
Cc1c(Cl)ccc2sc(NC(=O)C3CC3)nc12	i	i	i	i	6.21*	8.0%*	i	i
Cc1cc(N=Cc2cc(Cl)ccc2O)no1	i	i	i	i	5.69*	7.0%*	30.5%*	i
COC(=O)C1=C(CS(=O)(=O)c2ccccc2)NC(=O)NC1c1ccc(OC)c(OC)c1 (centres undefined)	i	i	i	i	i	i	i	i
COc1ccc(OC)c(C(O)CNC(=O)CN)c1 (centres undefined)	i	i	i	i	i	x	x	x
CCOC(=O)c1ccc(NC(=S)N2CCN(c3ccc(N4CCOCC4)nn3)CC2)cc1	i	i	i	i	i	x	x	x
Cc1cccc(/N=C/c2ccccn2)n1	i	i	i	i	i	x	x	x

Screening data from PubChem BioAssay.
